Measured values published in ChEMBL document CHEMBL1128374, “Preparation and in vitro activities of ethers of [D-serine]8-cyclosporin” (J Med Chem, 1995).
Values after ≈ are worked out from the molar mass of the structure shown.

Columns and labels:
Format in all cases: functional
Mus musculus [1] = organism: Mus musculus; test: In vitro inhibition of interleukin-2 (IL-2) production induced by stimulating lymphocytes derived from mouse spleens with the […]; settings: Spleen
Outline: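 Compounds added with concanavalin A to the primary culture; supernatants collected at 48 h. IL-2 content measured by growth of IL-2-dependent CTLL cells, read as tritiated thymidine incorporation after 48 h. IC50 determined, with cyclosporin A run in parallel.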

Mus musculus [2] = organism: Mus musculus; test: In vitro efficacy to suppress lymphocyte proliferation as measured by the incorporation of a labeled precursor ([3H]- thymidine) into DNA in Mixed Lymphocyte reaction (MLR).
Outline: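 Cells from spleens of female CBA mice aged 8–10 weeks (ca. 5 x 10^5). Compounds made up at 20 mg/mL in 9:1 (v/v) ethanol/Tween 80, then diluted in saline before adding to medium. Four concentrations per compound across 1.8–1000 ng/mL, in triplicate cultures. IC50 is the calculated concentration giving 50% inhibition of proliferation. Cyclosporin A run in parallel as control.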

Mus musculus [3] = organism: Mus musculus; test: In vitro efficacy on humoral immune response by Mishell-Dutton assay (MD).
Outline: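 Spleen lymphocytes from female OF1 mice (ca. 10 x 10^6) cultured 3 days with sheep erythrocytes (ca. 30 x 10^6) and test compound. Cells then plated on agar with fresh erythrocytes; plaques form by complement lysis. Read-out is the count of antibody-producing plaque-forming cells. Cyclosporin A run in parallel.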

SMILES | IC50 (Mus musculus [1]) [µg/mL] | IC50 (Mus musculus [2]) [µg/mL] | IC50 (Mus musculus [3]) [µg/mL]
C/C=C/C[C@@H](C)[C@@H](O)[C@H]1C(=O)N[C@@H](CC)C(=O)N(C)CC(=O)N(C)[C@@H](CC(C)C)C(=O)N[C@@H](C(C)C)C(=O)N(C)[C@@H](CC(C)C)C(=O)N[C@@H](C)C(=O)N2CC(=O)OC[C@@H]2C(=O)N(C)[C@@H](CC(C)C)C(=O)N(C)[C@@H](CC(C)C)C(=O)N(C)[C@@H](C(C)C)C(=O)N1C | 0.024 (≈ 0.0191 µM) | 0.167 (≈ 0.133 µM) | –
C/C=C/C[C@@H](C)[C@@H](O)[C@H]1C(=O)N[C@@H](CC)C(=O)N(C)CC(=O)N(C)[C@@H](CC(C)C)C(=O)N[C@@H](C(C)C)C(=O)N(C)[C@@H](CC(C)C)C(=O)N[C@@H](C)C(=O)N[C@H](COC/C=C/CO)C(=O)N(C)[C@@H](CC(C)C)C(=O)N(C)[C@@H](CC(C)C)C(=O)N(C)[C@@H](C(C)C)C(=O)N1C | – | 0.07 (≈ 0.0543 µM) | 0.036 (≈ 0.0279 µM)
C/C=C/C[C@@H](C)[C@@H](O)[C@H]1C(=O)N[C@@H](CC)C(=O)N(C)CC(=O)N(C)[C@@H](CC(C)C)C(=O)N[C@@H](C(C)C)C(=O)N(C)[C@@H](CC(C)C)C(=O)N[C@@H](C)C(=O)N[C@H](COCC#N)C(=O)N(C)[C@@H](CC(C)C)C(=O)N(C)[C@@H](CC(C)C)C(=O)N(C)[C@@H](C(C)C)C(=O)N1C | – | 0.01 (≈ 0.00795 µM) | 0.023 (≈ 0.0183 µM)
C/C=C/C[C@@H](C)[C@@H](O)[C@H]1C(=O)N[C@@H](CC)C(=O)N(C)CC(=O)N(C)[C@@H](CC(C)C)C(=O)N[C@@H](C(C)C)C(=O)N(C)[C@@H](CC(C)C)C(=O)N[C@@H](C)C(=O)N[C@H](COCC(C)(C)O)C(=O)N(C)[C@@H](CC(C)C)C(=O)N(C)[C@@H](CC(C)C)C(=O)N(C)[C@@H](C(C)C)C(=O)N1C | – | 0.05 (≈ 0.0387 µM) | 0.078 (≈ 0.0604 µM)
C/C=C/C[C@@H](C)[C@@H](O)[C@H]1C(=O)N[C@@H](CC)C(=O)N(C)CC(=O)N(C)[C@@H](CC(C)C)C(=O)N[C@@H](C(C)C)C(=O)N(C)[C@@H](CC(C)C)C(=O)N[C@@H](C)C(=O)N[C@H](COCC(=O)OC(C)C)C(=O)N(C)[C@@H](CC(C)C)C(=O)N(C)[C@@H](CC(C)C)C(=O)N(C)[C@@H](C(C)C)C(=O)N1C | – | 0.1 (≈ 0.0758 µM) | 0.725 (≈ 0.55 µM)
C/C=C/C[C@@H](C)[C@@H](O)[C@H]1C(=O)N[C@@H](CC)C(=O)N(C)CC(=O)N(C)[C@@H](CC(C)C)C(=O)N[C@@H](C(C)C)C(=O)N(C)[C@@H](CC(C)C)C(=O)N[C@@H](C)C(=O)N[C@H](COCCOCC(=O)OC(C)C)C(=O)N(C)[C@@H](CC(C)C)C(=O)N(C)[C@@H](CC(C)C)C(=O)N(C)[C@@H](C(C)C)C(=O)N1C | – | 0.05 (≈ 0.0367 µM) | 0.078 (≈ 0.0572 µM)
C/C=C/C[C@@H](C)[C@@H](O)[C@H]1C(=O)N[C@@H](CC)C(=O)N(C)CC(=O)N(C)[C@@H](CC(C)C)C(=O)N[C@@H](C(C)C)C(=O)N(C)[C@@H](CC(C)C)C(=O)N[C@@H](C)C(=O)N[C@H](COCC(=O)OC)C(=O)N(C)[C@@H](CC(C)C)C(=O)N(C)[C@@H](CC(C)C)C(=O)N(C)[C@@H](C(C)C)C(=O)N1C | – | 0.044 (≈ 0.0341 µM) | 0.065 (≈ 0.0504 µM)
C/C=C/C[C@@H](C)[C@@H](O)[C@H]1C(=O)N[C@@H](CC)C(=O)N(C)CC(=O)N(C)[C@@H](CC(C)C)C(=O)N[C@@H](C(C)C)C(=O)N(C)[C@@H](CC(C)C)C(=O)N[C@@H](C)C(=O)N[C@H](COCCC2OCCCO2)C(=O)N(C)[C@@H](CC(C)C)C(=O)N(C)[C@@H](CC(C)C)C(=O)N(C)[C@@H](C(C)C)C(=O)N1C | – | 0.12 (≈ 0.09 µM) | 0.21 (≈ 0.158 µM)
C/C=C/C[C@@H](C)[C@@H](O)[C@H]1C(=O)N[C@@H](CC)C(=O)N(C)CC(=O)N(C)[C@@H](CC(C)C)C(=O)N[C@@H](C(C)C)C(=O)N(C)[C@@H](CC(C)C)C(=O)N[C@@H](C)C(=O)N[C@H](COCCOCCOCCO)C(=O)N(C)[C@@H](CC(C)C)C(=O)N(C)[C@@H](CC(C)C)C(=O)N(C)[C@@H](C(C)C)C(=O)N1C | – | 0.47 (≈ 0.348 µM) | 0.1 (≈ 0.074 µM)
C/C=C/C[C@@H](C)[C@@H](O)[C@H]1C(=O)N[C@@H](CC)C(=O)N(C)CC(=O)N(C)[C@@H](CC(C)C)C(=O)N[C@@H](C(C)C)C(=O)N(C)[C@@H](CC(C)C)C(=O)N[C@@H](C)C(=O)N[C@H](COCCCCO)C(=O)N(C)[C@@H](CC(C)C)C(=O)N(C)[C@@H](CC(C)C)C(=O)N(C)[C@@H](C(C)C)C(=O)N1C | – | 0.094 (≈ 0.0728 µM) | 0.09 (≈ 0.0697 µM)
C/C=C/C[C@@H](C)[C@@H](O)[C@H]1C(=O)N[C@@H](CC)C(=O)N(C)CC(=O)N(C)[C@@H](CC(C)C)C(=O)N[C@@H](C(C)C)C(=O)N(C)[C@@H](CC(C)C)C(=O)N[C@@H](C)C(=O)N[C@H](COC/C=C/CBr)C(=O)N(C)[C@@H](CC(C)C)C(=O)N(C)[C@@H](CC(C)C)C(=O)N(C)[C@@H](C(C)C)C(=O)N1C | – | 0.09 (≈ 0.0666 µM) | 0.24 (≈ 0.178 µM)
C/C=C/C[C@@H](C)[C@@H](O)[C@H]1C(=O)N[C@@H](CC)C(=O)N(C)CC(=O)N(C)[C@@H](CC(C)C)C(=O)N[C@@H](C(C)C)C(=O)N(C)[C@@H](CC(C)C)C(=O)N[C@@H](C)C(=O)N[C@H](COCCOS(=O)(=O)c2ccc(C)cc2)C(=O)N(C)[C@@H](CC(C)C)C(=O)N(C)[C@@H](CC(C)C)C(=O)N(C)[C@@H](C(C)C)C(=O)N1C | 0.014 (≈ 0.00988 µM) | 0.05 (≈ 0.0353 µM) | –
C/C=C/C[C@@H](C)[C@@H](O)[C@H]1C(=O)N[C@@H](CC)C(=O)N(C)CC(=O)N(C)[C@@H](CC(C)C)C(=O)N[C@@H](C(C)C)C(=O)N(C)[C@@H](CC(C)C)C(=O)N[C@@H](C)C(=O)N[C@H](COC/C=C/COC(C)=O)C(=O)N(C)[C@@H](CC(C)C)C(=O)N(C)[C@@H](CC(C)C)C(=O)N(C)[C@@H](C(C)C)C(=O)N1C | – | 0.04 (≈ 0.0301 µM) | 0.04 (≈ 0.0301 µM)
C/C=C/C[C@@H](C)[C@@H](O)[C@H]1C(=O)N[C@@H](CC)C(=O)N(C)CC(=O)N(C)[C@@H](CC(C)C)C(=O)N[C@@H](C(C)C)C(=O)N(C)[C@@H](CC(C)C)C(=O)N[C@@H](C)C(=O)N[C@H](COCCOCCOCC(=O)OC(C)C)C(=O)N(C)[C@@H](CC(C)C)C(=O)N(C)[C@@H](CC(C)C)C(=O)N(C)[C@@H](C(C)C)C(=O)N1C | – | 0.35 (≈ 0.249 µM) | 0.53 (≈ 0.377 µM)
C/C=C/C[C@@H](C)[C@@H](O)[C@H]1C(=O)N[C@@H](CC)C(=O)N(C)CC(=O)N(C)[C@@H](CC(C)C)C(=O)N[C@@H](C(C)C)C(=O)N(C)[C@@H](CC(C)C)C(=O)N[C@@H](C)C(=O)N2CCCC[C@@H]2C(=O)N(C)[C@@H](CC(C)C)C(=O)N(C)[C@@H](CC(C)C)C(=O)N(C)[C@@H](C(C)C)C(=O)N1C | – | 0.029 (≈ 0.0233 µM) | –
C/C=C/C[C@@H](C)[C@@H](O)[C@H]1C(=O)N[C@@H](CC)C(=O)N(C)CC(=O)N(C)[C@@H](CC(C)C)C(=O)N[C@@H](C(C)C)C(=O)N(C)[C@@H](CC(C)C)C(=O)N[C@@H](C)C(=O)N2COC[C@@H]2C(=O)N(C)[C@@H](CC(C)C)C(=O)N(C)[C@@H](CC(C)C)C(=O)N(C)[C@@H](C(C)C)C(=O)N1C | – | 0.118 (≈ 0.0959 µM) | –
C=CCOC[C@H]1NC(=O)[C@H](C)NC(=O)[C@H](CC(C)C)N(C)C(=O)[C@H](C(C)C)NC(=O)[C@H](CC(C)C)N(C)C(=O)CN(C)C(=O)[C@H](CC)NC(=O)[C@H]([C@H](O)[C@H](C)C/C=C/C)N(C)C(=O)[C@H](C(C)C)N(C)C(=O)[C@H](CC(C)C)N(C)C(=O)[C@H](CC(C)C)N(C)C1=O | 0.115 (≈ 0.0914 µM) | 0.088 (≈ 0.0699 µM) | 0.032 (≈ 0.0254 µM)
C/C=C/C[C@@H](C)[C@@H](O)[C@H]1C(=O)N[C@@H](CC)C(=O)N(C)CC(=O)N(C)[C@@H](CC(C)C)C(=O)N[C@@H](C(C)C)C(=O)N(C)[C@@H](CC(C)C)C(=O)N[C@@H](C)C(=O)N[C@H](COCCCO)C(=O)N(C)[C@@H](CC(C)C)C(=O)N(C)[C@@H](CC(C)C)C(=O)N(C)[C@@H](C(C)C)C(=O)N1C | – | 0.02 (≈ 0.0157 µM) | 0.009 (≈ 0.00705 µM)
C/C=C/C[C@@H](C)[C@@H](O)[C@H]1C(=O)N[C@@H](CC)C(=O)N(C)CC(=O)N(C)[C@@H](CC(C)C)C(=O)N[C@@H](C(C)C)C(=O)N(C)[C@@H](CC(C)C)C(=O)N[C@@H](C)C(=O)N2CCOC[C@@H]2C(=O)N(C)[C@@H](CC(C)C)C(=O)N(C)[C@@H](CC(C)C)C(=O)N(C)[C@@H](C(C)C)C(=O)N1C | 0.003 (≈ 0.00241 µM) | 0.006 (≈ 0.00482 µM) | –
C/C=C/C[C@@H](C)[C@@H](O)[C@H]1C(=O)N[C@@H](CC)C(=O)N(C)CC(=O)N(C)[C@@H](CC(C)C)C(=O)N[C@@H](C(C)C)C(=O)N(C)[C@@H](CC(C)C)C(=O)N[C@@H](C)C(=O)N[C@H](COCCN=[N+]=[N-])C(=O)N(C)[C@@H](CC(C)C)C(=O)N(C)[C@@H](CC(C)C)C(=O)N(C)[C@@H](C(C)C)C(=O)N1C | – | 0.11 (≈ 0.0854 µM) | 0.087 (≈ 0.0676 µM)
C=C1COC[C@@H]2C(=O)N(C)[C@@H](CC(C)C)C(=O)N(C)[C@@H](CC(C)C)C(=O)N(C)[C@@H](C(C)C)C(=O)N(C)[C@@H]([C@H](O)[C@H](C)C/C=C/C)C(=O)N[C@@H](CC)C(=O)N(C)CC(=O)N(C)[C@@H](CC(C)C)C(=O)N[C@@H](C(C)C)C(=O)N(C)[C@@H](CC(C)C)C(=O)N[C@@H](C)C(=O)N2C1 | 0.012 (≈ 0.00944 µM) | 0.036 (≈ 0.0283 µM) | –
C/C=C/C[C@@H](C)[C@@H](O)[C@H]1C(=O)N[C@@H](CC)C(=O)N(C)CC(=O)N(C)[C@@H](CC(C)C)C(=O)N[C@@H](C(C)C)C(=O)N(C)[C@@H](CC(C)C)C(=O)N[C@@H](C)C(=O)N2CC(OCC)OC[C@@H]2C(=O)N(C)[C@@H](CC(C)C)C(=O)N(C)[C@@H](CC(C)C)C(=O)N(C)[C@@H](C(C)C)C(=O)N1C (mixture of isomers) | 0.01 | 0.04 | –
